# From PubChem
# This is one part of a sample in which hits are shown more often than they occur.
# STK33 inh: inhibitors of human STK33 kinase | Q9BYT3 | purified STK33, MBP phosphorylation, ADP-Glo luminescence | inhibition, % at 10 µM | 320,000 tested, 0.073% active | AID 2661;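 active = inhibition at or above 25%, using the most active replicate where run in duplicate; inactive = inhibition below 25%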
# GSK3 alpha inh: inhibitors of human GSK-3 alpha kinase | inhibition, % at 10 µM | 320,000 tested, 0.1% active | P49840 | ADP-Glo luminescence, 60 min | AID 2650;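 active = more than half of replicates show inhibition above 20%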;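 also: GST-tagged GSK-3 alpha with peptide substrate and 25 µM ATP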
# Target sequence (P49840 whole entry, looked up): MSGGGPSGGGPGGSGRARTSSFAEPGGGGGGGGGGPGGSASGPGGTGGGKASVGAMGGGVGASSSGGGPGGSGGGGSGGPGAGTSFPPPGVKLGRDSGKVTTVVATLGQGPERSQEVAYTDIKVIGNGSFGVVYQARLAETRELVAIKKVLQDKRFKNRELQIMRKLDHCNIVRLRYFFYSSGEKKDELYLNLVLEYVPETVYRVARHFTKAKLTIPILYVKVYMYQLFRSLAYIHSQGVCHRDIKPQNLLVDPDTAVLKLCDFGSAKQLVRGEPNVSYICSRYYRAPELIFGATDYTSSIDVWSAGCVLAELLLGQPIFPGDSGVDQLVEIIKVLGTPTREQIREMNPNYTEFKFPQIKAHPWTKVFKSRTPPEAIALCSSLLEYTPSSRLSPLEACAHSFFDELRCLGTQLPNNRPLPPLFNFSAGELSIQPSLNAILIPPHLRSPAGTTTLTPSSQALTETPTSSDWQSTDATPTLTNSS
# GSK3beta inhib: inhibitors of human GSK3beta kinase; 300,000 tested, 0.038% active; activity score (negative = inhibition), % at 10 µM; P49841; GST-GSK3beta kinase, ADP-Glo luminescence, 60 min; stronger effect = lower value;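 active = more than half of replicate wells score below -50%, meaning over 50% inhibition versus plate controls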
#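 Test system: GST-fused GSK3beta enzyme, cell-free | Quantity: 1.6 ng GST-GSK3beta enzyme per well | Reagent: 25 µM ATP with peptide substrate | Schedule: 60 min enzyme reaction, room temperature | Signal: Luminescent ADP-Glo measurement of ADP formed | Read-out basis: Score relative to plate controls | Control set: DMSO and 20 µM GW8510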
# Dyrk1A ADPGlo: blocks rat Dyrk1A kinase activity; Q63470; ADP-Glo luminescence, NFATc1 peptide; inhibition, % at 12.5 µM; 310,000 tested, 0.43% active; in the data active = inhibition above about 50%
# Hits are given with their value; - = inactive; . = not tested or not shown.
SMILES,STK33 inh,GSK3 alpha inh,GSK3beta inhib,Dyrk1A ADPGlo
COc1ccc2cc(CCNC(=O)c3ccc(S(=O)(=O)N4CCOCC4)cc3)c(=O)[nH]c2c1,-,-,-,-
CCOc1ccc(NC(=S)N(CCc2c(C)[nH]c3ccc(C)cc23)Cc2cccnc2)cc1,-,-,-,-
Brc1ccc2[nH]c3c(c2c1)CCC3,-,-,-,.
Cc1c(NC(=O)C(C)OC(=O)c2ccc(NC(=O)CC#N)cc2)c(=O)n(-c2ccccc2)n1C (stereo not drawn),-,-,-,-
O=C(Nc1nnc(CSCc2ccc(F)cc2)s1)c1cccc([N+](=O)[O-])c1,-,-,-,52.6
CC(C)CCNS(=O)(=O)c1cc2c3c(c1)CCN3C(=O)CC2,-,-,-,-
Cc1occc1C(=O)N/N=C/c1ccc(N(C)C)cc1,28.5,-,-,-
Cn1c(SCC(=O)Nc2ccc(Cl)cn2)nnc1C1CC1,-,51.1,-,-
O=C(O)c1ccc(N=Cc2c(O)ccc3oc4c(c23)CCCC4)cc1,45.8,-,-,.
COc1ccc(N=Cc2c(O)[nH]c3ccccc23)cc1,-,-,-,-
C=CC(=O)Nc1ccc(CN2C(=O)N(c3c(Cl)c(OC)cc(OC)c3Cl)Cc3cnc(NCCCCN(CC)CC)nc32)cc1,80.0,-,.,-
COc1ccc(Nc2nc(-c3cccc([N+](=O)[O-])c3)nc3ccccc23)cc1,-,-,-,-
CN(C)CCCNc1nc(N)c([N+](=O)[O-])c(NCCO)n1,-,50.0,-,-
Cc1ccc(S(=O)(=O)CCSc2n[nH]c(=O)n2-c2ccc3c(c2)OCCO3)cc1,-,76.8,-,.
NCc1cccc(CNc2ccc([N+](=O)[O-])cc2C(N)=O)c1,-,84.5,.,-
Oc1[nH]c2ccccc2c1C=Nc1ccc2c(c1)OCO2,26.2,-,-,-
COc1ccc(Nc2nc(N)c([N+](=O)[O-])c(NCCO)n2)cc1,-,75.0,-52.8,.
CCc1ccc(NC(=O)CCC(=O)Nc2nnc(C(C)C)s2)cc1,-,-,-,.
CCOCCCNc1nc(C)nc2c1nnn2Cc1c(F)cccc1Cl,-,-,-,-
O=C(CN1CCN(C(=O)c2cccc(S(=O)(=O)N3CCCC3)c2)CC1)Nc1ccc(F)cc1,-,-,.,.
CCn1c(SCC(=O)Nc2ccc(Br)cn2)nnc1C1CC1,-,-,-52.0,-
CN(Cc1nc2c(s1)CCCC2)C(=O)CCc1nnc(-c2ccc3c(c2)OCO3)o1,-,57.8,-,-
CCOC(=O)C1CCCCN1C(=O)CCc1nnc(-c2ccc3c(c2)OCO3)o1 (stereo not drawn),-,-,-,-
Nc1nc(Nc2cccc(Cl)c2)nc(NCCO)c1[N+](=O)[O-],-,72.6,-50.4,-
Cc1ccc(S(=O)(=O)N2CCC(C(=O)N3CCC3)CC2)cc1,-,-,-,-
SMILES,STK33 inh,GSK3 alpha inh,GSK3beta inhib,Dyrk1A ADPGlo
CN1CCCC1CCNc1ccc2sc3ccccc3c(=O)c2c1 (stereo not drawn),44.0,-,-,-
COc1ccc(CN2CCC(n3nccc3NC(=O)C3CC3)CC2)c(Cl)c1OC,-,-,-,-
COCCCN(C(=O)C(C)Oc1ccc(Br)cc1)c1c(N)n(Cc2ccccc2)c(=O)[nH]c1=O (stereo not drawn),-,-,-,.
CC(C)NC(=O)Nc1n[nH]c(Nc2ccc(Cl)cc2)n1,-,52.4,-,-
Nc1ccc(S(=O)(=O)O)cn1,-,-,-,-
Cc1cccc(Nc2nc(N)c([N+](=O)[O-])c(NCc3ccco3)n2)c1,-,-,-,-
Cc1cc(OCC(=O)N2CCN(c3ccccn3)CC2)c(C)cc1Br,-,-,-,-
Cc1ccc(/C=C/C(=O)O)cc1S(=O)(=O)NCc1ccco1,-,-,-,-
O=C1NC(=S)S/C1=C\c1ccc(SCc2ccco2)o1,-,-,.,72.5
O=C(COC(=O)c1ccc([N+](=O)[O-])cc1)NC12CC3CC(CC(C3)C1)C2,-,-,.,-
O=c1c2ccccc2sc2ccc(NCCCN3CCOCC3)cc12,56.9,-,-,-
CCOc1ccc(-c2ccc(SC)nn2)cc1,31.1,-,-,55.7
COc1ccc2oc(=Nc3cc(F)ccc3F)c(C(N)=O)cc2c1,-,-,-,-
Nc1nc(NCCc2ccccc2)nc(NCCO)c1[N+](=O)[O-],-,93.3,-,-
Cc1cccc(Nc2nc(N)c([N+](=O)[O-])c(NCCO)n2)c1,-,64.0,-,.
O=C(O)c1ccc(NC(=O)c2cccc(C(=O)Nc3ccc(C(=O)O)cc3)n2)cc1,33.9,-,-,-
CN(C)S(=O)(=O)c1cc(NC(=O)COC(=O)c2nc(Cl)ccc2Cl)ccc1Cl,-,-,.,-
CC1=C(C(=O)OCc2ccc3c(c2)OCO3)C(c2ccccc2OCc2ccccc2)NC(=O)N1 (stereo not drawn),-,-,-,-
